Assay results collected from several papers.
Lines come from different studies, so protocols differ.
FAP: Prolyl endopeptidase FAP (FAP, Homo sapiens, UniProt Q12884)

`C=CCn1c2cc(OC(=O)CCCCN3CCN(Cc4cccc(Cl)c4)CC3)ccc2c2ccnc(C)c21` gave an inhibition of 48.1% (Acetylcholinesterase (ACHE, Homo sapiens, UniProt P22303); enzyme activity, inhibitor, Ellman; 1 µM).
For `C#Cc1n[nH]c2c(-c3cn([C@@H](C)c4ccccc4)c(=O)[nH]c3=O)cc(F)cc12`, the inhibition was 8.4% (Proto-oncogene tyrosine-protein kinase Src (SRC, Homo sapiens, UniProt P12931); enzyme activity, inhibitor; 0.1 µM).
The inhibition of `Cn1cc(-c2cc(F)cc(N3CCn4c(cc5c4CCCC5)C3=O)c2CO)cc(Nc2ccc(N3CCN(C4COC4)CC3)cn2)c1=O` is reported as 12% (Serine/threonine-protein kinase Sgk2 (SGK2, Homo sapiens, UniProt Q9HBY8); enzyme activity, inhibitor; 0.1 µM).
`CCOC(=O)c1ccc(OC(=O)CCCCCNC(=N)N)cc1` has an inhibition of 12% (Stromelysin-2 (Homo sapiens, UniProt P09238); enzyme activity, inhibitor; 10 µM).
With `C#Cc1n[nH]c2c(-c3cn(C(C)c4ccccn4)c(=O)[nH]c3=O)cc(F)cc12` (stereo not drawn) the inhibition was 6.8% (Cyclin-dependent kinase 1, with cyclin B (CDK1, Homo sapiens, UniProt P06493); enzyme activity, inhibitor; 1 µM).
`N#C[C@@H]1CC(F)(F)CN1C(=O)CNC(=O)c1ccnc2ccccc12` gave an inhibition of 100% (FAP; enzyme activity, inhibitor; 0.1 µM).
The inhibition of `Cn1cc(-c2cccc(N3CCc4c(sc5c4CC(C)(C)C5)C3=O)c2CO)cc(Nc2ccncn2)c1=O` is reported as 5% (5'-AMP-activated protein kinase catalytic subunit alpha-2 (PRKAA2, Homo sapiens, UniProt P54646); enzyme activity, inhibitor; 1 µM).
`N=C(N)c1ccc2cc(OC(=O)c3ccc(N=C(N)N)cc3)ccc2c1` gave an inhibition of 25% (FAP; enzyme activity, inhibitor; 10 µM).
`O=C(Nc1cccnn1)N1CCN([C@@H]2CCOc3cc(C(F)(F)F)ccc32)CC1` has an inhibition of -21% (C-X-C chemokine receptor type 4 (CXCR4, Homo sapiens, UniProt P61073); cell-free assay; 20 µM).
